# HNF4A DNA FP: change in binding of human HNF4 alpha to DNA. P41235. HNF4a-FITC DNA binding, fluorescence polarization, 1 h. activity change, % at 10 µM. 0.3% of 360,000 active; in the data active = activity change above about 30%, passing the limit was not always enough
# Target sequence (P41235 whole entry, looked up): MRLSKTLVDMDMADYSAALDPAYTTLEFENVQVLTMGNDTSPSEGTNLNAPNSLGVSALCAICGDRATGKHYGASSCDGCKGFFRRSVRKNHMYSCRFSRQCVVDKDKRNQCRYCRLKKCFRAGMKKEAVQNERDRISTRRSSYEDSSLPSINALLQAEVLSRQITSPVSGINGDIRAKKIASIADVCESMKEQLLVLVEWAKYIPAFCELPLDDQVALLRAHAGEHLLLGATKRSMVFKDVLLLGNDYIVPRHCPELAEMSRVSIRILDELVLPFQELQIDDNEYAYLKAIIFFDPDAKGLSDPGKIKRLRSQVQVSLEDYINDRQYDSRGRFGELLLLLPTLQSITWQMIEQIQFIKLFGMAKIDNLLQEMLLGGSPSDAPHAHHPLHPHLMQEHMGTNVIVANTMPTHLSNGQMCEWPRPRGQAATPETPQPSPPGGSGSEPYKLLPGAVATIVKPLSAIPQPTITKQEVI
# NR1D1 modulator: Rev-erb alpha (human) modulation; 0.79% of 370,000 active; activity, % at 10 µM; Rev-erbα–FITC-DNA binding, fluorescence polarization, 90 min; AID 1259318;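 active = activity above about 14%, limit read from the data; passing the limit was not always enough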;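 also: 0% = DMSO wells with 35 nM protein and 100% = DMSO wells with 750 nM protein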
# TPT1 inhibitor: blocks Candida albicans tRNA 2'-phosphotransferase. recombinant caTPT1, FP RNA substrate dephosphorylation. inhibition, % at 5 µM. 0.81% of 300,000 active;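 active = inhibition above the mean of all tested compounds plus 3 SD, set per screening campaign, cut at about 24% in these data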;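 also: plate controls were DMSO alone for no effect and ferristatin control at 100 nM for full effect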
# CSN inh: inhibitors of human CSN-mediated cullin deneddylation | Q92905 | AID 651999 | inhibition, % at 12.5 µM | Purified CSN, SCF-Nedd8-OG deneddylation, fluorescence polarization | 0.38% of 360,000 active;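 active = pattern-corrected inhibition above about 35%, with an unprinted fluorescence ratio check between 0.5 and 1.5, limit read from the data, passing the limit was not always enough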;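 also: 0% = enzyme with substrate and 100% = substrate without enzyme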
#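 Material: purified human Csn5 enzyme expressed in HEK293T cells / Medium: Tris buffer pH 7.5, NaCl, DTT, Tween-20, trehalose, ovalbumin / Compound dosing: 12.5 µM single point / Schedule: 90 min incubation of compound, enzyme and substrate at room temperature / Signal: fluorescence polarization of the substrate / Control set: no-enzyme wells high, enzyme-with-substrate wells low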
# * marks the source's active call; other numbers are inactive results; · = not tested or not shown. Compounds with a hit are over-represented: about 1.7% of the library has one in this group of screens.
SMILES,HNF4A DNA FP,NR1D1 modulator,TPT1 inhibitor,CSN inh
CCCCN1CC(COCc2ccccc2)Oc2cccc(Oc3ccc(SC)c(C)c3)c2S1(=O)=O (centres undefined),·,-5,·,·
CC1(C(=O)NCc2ccccc2)CN(S(C)(=O)=O)CC(=O)N1CCc1c[nH]c2ccccc12 (centres undefined),3,-4,·,2
CCOc1ccc(C(=O)Nc2ccc(N3CCN(C(=O)c4ccco4)CC3)cc2)cc1Br,0,-15,·,44*
CC(=O)Nc1ccc(C(=O)CN2CCN(c3ccccc3)CC2)cc1,19,-9,4,100*
CC(=O)N(C)/C=C1\Sc2ccccc2C1=O,7,3,-1,-2
O=C(N[C@@H](Cc1cccnc1)C(=O)N1CCC[C@H]1C(=O)NC1CCCC1)c1ccccc1,·,1,·,·
CC(=O)Nc1cccc(OCC(O)Cn2cnc3ccccc32)c1 (centres undefined),-3,-4,2,58*
NS(=O)(=O)c1ccc(NC(=S)NC(=O)c2ccco2)cc1,0,0,1,-4
Cc1cccc(C)c1-n1cccc1/C=C1/C(=N)N2C(=NC1=O)SN=C2S(C)(=O)=O,-2,0,1,5
O=C1NC(=S)N/C1=C/c1cccc([N+](=O)[O-])c1O,3,1,5,1
CN1CCN(Cn2cc(/C=C/C(=O)c3ccccc3)c3ccccc32)CC1,1,·,17,1
CCOC(=O)C1CCN(c2ncnc3c2cnn3C)CC1,101*,·,4,-2
CCSc1nnc(NC(=O)c2csc3c2CCCC3)s1,-1,12,1,-4
CCN1/C(=C/C=C2/SC(=Nc3cccc4ncccc34)N(C)C2=O)Sc2ccccc21,104,5,·,50*
N#CC1=C(N)SC(N)=C(C#N)C1CCc1ccccc1,125,-3,119*,26
COc1ccccc1Cc1c(-c2ccccc2)nc2c(C)cc(Br)cn12,9,-3,·,97*
CCOC(=O)N(C)[C@H]1C[C@H]2c3[nH]c4c(-c5cccc(C)c5)cccc4c3CCN2C[C@H]1[C@H](C)O,·,1,·,·
C#CCOCCOCCOCCNc1nc(N2CCN(C(=O)CCCCCCCCCCNC(=O)[C@H](CCCCN)n3cc(C)nn3)CC2)nc(N2CCN(C(=O)CCCCCCCCCCNC(=O)[C@@H]([C@H](C)CC)n3cc(CCCCCN)nn3)CC2)n1,165,·,-3,111*
CCCc1nc2c(C)cc(Br)cn2c1Cc1ccccc1OC,·,1,·,·
O=c1c2c(-c3ccco3)csc2nc(SCc2cn3cccnc3n2)n1-c1ccccc1,-7,-11,3,46*
Nc1c(C(=O)NCc2ccco2)c2nc3ccccc3nc2n1CCc1ccc(F)cc1,13,1,20,43*
CCCCNc1nc2c(S(=O)(=O)c3ccccc3)nnn2c2ccccc12,-3,16,1,1
CCOc1ccc(OCc2ccc(C(=O)N3CCCCC3)o2)cc1,36*,-2,-4,-3
COC(=O)C1=C(C)N(Cc2cccc(C(F)(F)F)c2)C(=NCC2CC2)NC1c1cccc(Cl)c1 (centres undefined),·,0,·,·
O=C(Nc1ccccc1N1CCCC1)c1ccccc1F,38*,2,-2,0
SMILES,HNF4A DNA FP,NR1D1 modulator,TPT1 inhibitor,CSN inh
CN1/C(=C\C=O)C(C)(C)c2ccccc21,7,8,0,-1
O=C1COc2ccc(C(=O)COC(=O)c3ccc(Cl)cc3[N+](=O)[O-])cc2N1,1,-2,-2,77*
O=C(COC(=O)C1CC2C=CC1C2)NCc1ccco1 (centres undefined),-11,-9,9,35*
CC1(C)CC(=O)N(CC(=O)N2CCN(c3cccc(Cl)c3Cl)CC2)c2ccccc2S1(=O)=O,·,-7,·,·
CCC(=O)/C=C1/Sc2ccccc2N1CC,8,1,-1,5
C[C@@H]1CN([C@H](C)CO)C(=O)CCCn2nncc2CO[C@@H]1CN(C)C(=O)Nc1ccccc1,·,0,·,·
CCN(CC)C(=O)O[C@H]1CC[C@@]23CCCN2C(=O)CCC[C@H]3[C@H]1C,·,3,·,·
N#CC1=C(N)Nc2ncnn2C1c1ccc([N+](=O)[O-])cc1 (centres undefined),6,9,4,1
C=CCn1c(SCC(=O)c2c(C)[nH]c3ccccc23)nnc1-c1ccncc1,5,-32,-8,36*
COC(=O)c1ccccc1NC(=O)CSc1nnc(C(CO)NC(=O)c2ccccc2Cl)n1C (centres undefined),37*,0,4,-6
O=c1oc(/C=C/c2ccccc2)nc2sc3c(c12)CCC3,47*,3,2,4
COc1ccc(/C=C2\CC/C(=C\c3ccc(OC)c(OC)c3)C2=O)cc1OC,7,-1,3,15
CCOC(=O)c1c(NC(=O)CSc2cccc[n+]2[O-])sc(C(=O)Nc2ccccc2)c1C,6,1,17,105*
COc1ccc(-c2ccc3c(n2)CCCN3S(=O)(=O)c2cccs2)cc1,·,2,·,·
COc1cc(Cl)ccc1NC(=S)N(CCN(C)C)C(C)c1ccncc1 (centres undefined),4,3,0,2
CCOC(=O)c1sc(NC(=O)/C=C/c2c(F)cccc2Cl)nc1C,34*,-11,0,-4
CN(C)CCNc1ccc(CO)c2sc3ccc(O)cc3c(=O)c12,36*,11,·,5
C[C@H]1[C@@H](NC(=O)c2cccc(N(C)C)c2)CC[C@@]23CCCN2C(=O)CCC[C@@H]13,·,10,·,·
COc1ccc(C2=NN(C(=O)CSc3ncccn3)C(c3ccc(OC)cc3)C2)cc1 (centres undefined),2,-3,5,-15
O=[N+]([O-])c1ccc(-c2cn(-c3ccc(Cl)cc3)cn2)cc1,40*,-3,·,5
O=C(O)CCN1C(=O)c2ccc(NC(=O)c3cccs3)cc2C1=O,-1,-1,3,2
CC(C)CN(C(=O)CN1CCc2ccccc21)c1c(N)n(CC(C)C)c(=O)[nH]c1=O,32*,4,4,16
Cc1ccc(C(=O)c2cc(O)c(O)c([N+](=O)[O-])c2)cc1,·,4,·,·
COc1ccc(S[C@]2(C(=O)N3CCN(C(C)=O)CC3)CC(=O)N[C@@H]2c2ccc(OC)cc2)cc1,·,-2,·,·
CCCn1cc(C(=O)Nc2ccc(Oc3cccnc3)cc2)c2ccccc21,·,6,·,·
SMILES,HNF4A DNA FP,NR1D1 modulator,TPT1 inhibitor,CSN inh
Cc1cc(C)cc(NC(=O)c2cc(S(=O)(=O)N3CCCC3)cn2C)c1,53*,-8,-3,-5
CCC(=O)OCC(=O)C1(OC(=O)CC)C(C)CC2C3CCC4=CC(=O)C=CC4(C)C3(Cl)C(O)CC21C (centres undefined),·,7,·,·
COC(=O)c1c(NC(=O)c2ccco2)sc2c1CCC2,64*,-4,4,-3
CC(Oc1ccc(Cl)cc1Cl)C(=O)Nc1ccncc1 (centres undefined),-4,-1,1,48*
Cc1ccccc1N1CCN(CCc2nnc3n2CCCC3)CC1,·,-2,·,·
C=CCNc1nc(NCc2ccc(N(C)C)cc2)c2sc(-c3ccccc3)cc2n1,0,4,·,49*
